The source of these data is ChEMBL document CHEMBL4825680, “Structure-based discovery of potent and selective small-molecule inhibitors targeting signal transducer and activator of transcription 3 (STAT3)” (Eur J Med Chem, 2021).

Each structure is given as a SMILES string. The source made the active and inactive calls. No cut-off for these calls is given here.

A short description of data set [1]: Metabolic stability in human liver microsomes assessed as clearance at 0.1 uM preincubated for 10 mins followed by NADPH addition and measured upto 60 mins by LC-MS/MS analysis. Type of data set: ADME, Microsome. Particulars: 1 h, time <=70 min. Summed up: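 Microsomes at 0.33 mg/mL in 0.1 M Tris pH 7.4 with 5 mM MgCl2; compound final 0.1 μM (0.01% DMSO, 0.005% BSA). Preincubated 10 min at 37 °C, then started with 1 mM NADPH. Sampled at 0, 7, 17, 30 and 60 min and quenched with cold methanol. Centrifuged, then analysed by LC-MS/MS.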

Data set [2] addresses T1, Signal transducer and activator of transcription 3 (Homo sapiens, UniProt P40763). Nature of the data set: Inhibition of STAT3 phosphorylation at Tyr705 residue in human HCC70 cells after 3 hrs by Western blotting analysis. Particulars: dose 0.3-3 µM. Type of data set: cell-based. (In general: Immunoblotting shows a protein as a band on a membrane.)
Data set [3] deals with MDA231-LM2-4175. As to the kind of experiment: Effect on total STAT3 level in human MDA231-LM2-4175 cells at 0.3 to 3 uM measured after 3 hrs by Western blot analysis. Particulars: dose 0.3-3 µM. Type of data set: functional, cell-based. In outline:
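Breast cancer cells were treated with vehicle (0.1% DMSO) or compound, then lysed in RIPA with PMSF and phosphatase inhibitors. 20–50 μg protein was run on 8 or 12% SDS-PAGE, blotted to PVDF, blocked in 5% BSA, probed with primary antibodies overnight at 4 °C, then HRP secondaries, with ECL detection.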

Data set [4] has as its target T1, Signal transducer and activator of transcription 3. As to the kind of experiment: Inhibition of STAT3 DNA binding in human MDA-MB-231 cells at 0.3 to 1 uM after 3 hrs by EMSA analysis. Type of data set: cell-based. Particulars: dose 0.3-1 µM. In outline:
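Cells exposed to vehicle or compound for 3 h. Nuclear extracts prepared and BCA-quantified. Nuclear protein (8–10 µg) incubated with biotinylated STAT3 or STAT5 probe, resolved on 6% native polyacrylamide gel, transferred to nylon membrane and detected with a gel-shift kit.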
In general terms: Mobility shift assays separate free from complexed probe on a gel.

The target is the same in data set [5]. Nature of the data set: Inhibition of STAT3 in human HCC70 cells assessed as downregulation of c-Myc expression at 0.3 to 3 uM after 24 hrs by western blot analysis. Type of data set: cell-based. Particulars: dose 0.3-3 µM. In outline: (§1)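 TNBC cells given vehicle (0.1% DMSO) or graded compound levels for 24 h, lysed in RIPA with PMSF and phosphatase inhibitors. BCA-quantified lysate (20–50 µg) run on SDS-PAGE, transferred to PVDF, blocked in 5% BSA. Probed overnight at 4 °C for Bcl-xL, Mcl-1 and c-Myc, with β-actin. HRP secondary, ECL detection. Three independent experiments.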

Data set [6] shares this target. As to the kind of experiment: Inhibition of STAT3 in human MDA231-LM2-4175 cells assessed as downregulation of Bcl-xL expression at 0.3 to 3 uM after 24 hrs by western blot analysis. Type of data set: cell-based. Particulars: dose 0.3-3 µM. In outline: as §1
Data set [7] has as its system MDA-MB-231. As to the kind of experiment: Inhibition of colony formation in human MDA-MB-231 cells at 0.3 uM after 10 to 15 days by crystal violet staining based assay. The data set is classed as functional, cell-based. Particulars: time 10-15 day. In outline: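 Cells seeded at 0.5×10^3–1×10^3 per well; compound added the next day. Medium and compound renewed every 2–3 days. After about 10–15 days, colonies fixed with 4% paraformaldehyde, stained with crystal violet, scanned and quantified by image analysis. Triplicate.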

A short description of data set [8]: Induction of apoptosis in human MDA231-LM2-4175 cells assessed as early apoptotic cells at 1 uM after 48 hrs by Annexin-V-FITC/propidium iodide staining based flow cytometric analysis (reference value: 2.49%). The data set is classed as functional. (In flow cytometry, cells or beads pass a laser one at a time.)
Data set [9] in a line: Induction of apoptosis in human MDA231-LM2-4175 cells assessed as late apoptotic cells at 3 uM after 48 hrs by Annexin-V-FITC/propidium iodide staining based flow cytometric analysis (reference value: 2.60%). Type of data set: functional.
Data set [10] has as its system MDA-MB-468. Nature of the data set: Induction of apoptosis in human MDA-MB-468 cells assessed as early apoptotic cells at 3 uM after 48 hrs by Annexin-V-FITC/propidium iodide staining based flow cytometric analysis (reference value: 2.66%). Type of data set: functional.
For data set [11], the system named is MDA-MB-231. As to the kind of experiment: Induction of apoptosis in human MDA-MB-231 cells assessed as increase in PARP cleavage at 3 uM after 48 hrs by Western blot analysis. The data set is classed as functional, cell-based. In outline: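 Cells were treated with vehicle (0.1% DMSO) or compound, then analysed by western blot of RIPA lysates (20–50 μg protein, SDS-PAGE, PVDF) for PARP and cleaved caspase-7, with β-actin as loading control. Three independent experiments.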

The test system of the next data set is HCC70. As to the kind of experiment: Inhibition of cell migration in human HCC70 cells incubated for 12 to 96 hrs by wound healing assay. Type of data set: functional, cell-based. Particulars: dose 0.3-3 µM, time 12-96 hrs. In outline: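 Confluent monolayer (0.8–1.2×10^6 cells/well) scratched with a pipette tip, then treated with 0–3 µM compound until vehicle cells filled the gap. Imaged by microscope after about 12–96 h. Triplicate.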

Data set [12] deals with MDA-MB-468. As to the kind of experiment: Inhibition of cell invasion in human MDA-MB-468 cells incubated for 12 hrs by crystal violet staining based transwell assay. Type of data set: functional. Particulars: dose 1-3 µM. Summed up: (§2)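 Cells seeded at 1.5×10^4–3×10^4 per well in the upper chamber of 8.0 µm pore Transwell inserts and treated with graded compound for 12 h. Non-invading cells removed with cotton. Invaded cells fixed in 4% paraformaldehyde, stained with crystal violet, photographed and counted. Triplicate.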

The test system of data set [13] is MDA231-LM2-4175. Nature of the data set: Inhibition of cell invasion in human MDA231-LM2-4175 cells incubated for 12 hrs by crystal violet staining based transwell assay. Type of data set: functional. Particulars: dose 1-3 µM. In outline: as §2
Data set [14] can be described thus: AUC(0 to last) in Sprague-Dawley rat at 10 mg/kg, po measured up to 24 hrs by LC-MS/MS analysis. Type of data set: ADME, organism-based. On the set-up: route oral, dose 10 mg/kg, time <=24. Particulars: in vivo. In outline:
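Male SD rats given a single oral dose of 10 mg/kg in DMSO/0.5% HPMC (5/95, v/v). Blood was drawn at 0.25, 0.5, 1, 2, 4, 8 and 24 h, and plasma was analysed by LC-MS/MS on a BEH phenyl column with a formic acid water/acetonitrile mobile phase.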

Data set [15] in a line: Antitumor activity against patient-derived breast cancer cells xenografted in NOD/SCID mouse assessed as tumor growth inhibition at 5 mg/kg, iv administered once daily for 20 days. The data set is classed as functional. Particulars: Homo sapiens, Breast cancer cell line, 480 h, time 20 day, read-out: TGI.
Data set [16] is described as follows: Toxicity in NOD/SCID mouse xenografted with patient-derived breast cancer cells assessed as morphological change in lung at 5 to 15 mg/kg, […] once daily for 20 days by HE staining based assay. Type of data set: organism-based. Particulars: in vivo, iv, dose 5-15 mg/kg, time 20 day. In outline:
(§3)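 Female NOD-SCID mice implanted subcutaneously in the flank with about 2 mm³ TNBC PDX fragments. At about 100 mm³ tumour volume, randomised n=6/group: vehicle (PBS with 15% Cremophor EL), 5 or 15 mg/kg intraperitoneally daily. Killed at day 20; heart, liver, spleen, lung and kidney collected for morphological examination.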

Data set [17] is described as follows: Toxicity in NOD/SCID mouse xenografted with patient-derived breast cancer cells assessed as morphological change in kidney at 5 to 15 mg/kg, […] once daily for 20 days by HE staining based assay. Type of data set: organism-based. Particulars: in vivo, iv, dose 5-15 mg/kg, time 20 day. Summed up:
as §3

A short description of data set [18]: Antitumor activity against patient-derived breast cancer cells xenografted in NOD/SCID mouse assessed as tumor growth inhibition at 15 mg/kg, ip administered once daily for 20 days. Particulars: Homo sapiens, Breast cancer cell line, 480 h, read-out: TGI.

T1 sequence (P40763 whole entry): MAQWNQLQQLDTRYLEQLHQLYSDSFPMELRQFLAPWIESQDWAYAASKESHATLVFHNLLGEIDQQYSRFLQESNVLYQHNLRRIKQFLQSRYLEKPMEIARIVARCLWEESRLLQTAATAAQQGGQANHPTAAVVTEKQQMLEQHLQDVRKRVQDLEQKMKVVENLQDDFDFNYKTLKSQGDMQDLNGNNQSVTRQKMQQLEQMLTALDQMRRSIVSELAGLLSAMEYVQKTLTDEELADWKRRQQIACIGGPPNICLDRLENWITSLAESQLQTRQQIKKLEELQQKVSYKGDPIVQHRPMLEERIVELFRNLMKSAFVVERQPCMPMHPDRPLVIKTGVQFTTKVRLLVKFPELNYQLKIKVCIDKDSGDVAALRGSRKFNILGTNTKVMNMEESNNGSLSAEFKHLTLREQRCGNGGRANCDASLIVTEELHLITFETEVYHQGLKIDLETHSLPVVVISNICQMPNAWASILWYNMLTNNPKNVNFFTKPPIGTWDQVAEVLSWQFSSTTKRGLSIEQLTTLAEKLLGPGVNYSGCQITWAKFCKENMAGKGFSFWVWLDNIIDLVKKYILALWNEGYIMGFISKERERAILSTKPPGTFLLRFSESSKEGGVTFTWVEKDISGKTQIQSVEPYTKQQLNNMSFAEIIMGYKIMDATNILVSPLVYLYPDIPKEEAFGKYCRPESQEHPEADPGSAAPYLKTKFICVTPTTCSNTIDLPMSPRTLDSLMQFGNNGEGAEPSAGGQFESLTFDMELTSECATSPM

With `O=C(Cc1c(-c2ccccc2)nc2ccccn12)Nc1ccc2c(c1)S(=O)(=O)C=C2`, the CLH in [1] was found to be 87 mL/min/g. For the same molecule, the inhibition result (in [2]; in the data set with HCC70; in the data set on MDA-MB-468 [12]; in the data set with MDA231-LM2-4175 [13]) was “Dose-Dependent Effect” each time. Besides, in the data set on MDA231-LM2-4175 [3], the result was inactive. For the same molecule, the inhibition result (in data set [4]; in data set [5]; in [6]; in the data set on MDA-MB-231 [7]) was “Active” in each case. For the same molecule, the Activity in [8] is given as 6.17%; in data set [9], 5.71%; with MDA-MB-468 [10] it was 32.3%; in [16], “Non-Toxic”; in [17] it was “Non-Toxic”. Besides, the outcome with MDA-MB-231 [11] was Active. The AUC(0-t) (usually the area under the concentration-time curve up to a stated or last time point) at 24 h in data set [14] came to 0.0546 µg·h/mL. Moreover, in data set [15], the inhibition in vivo at 5 mg/kg turned out to be 32.7%. Besides, the inhibition in vivo at 15 mg/kg in [18] worked out at 68.9%.
